Assay outcomes as filed in PubChem.
In the library only some 1.3% were active in any assay of this set; here they are far more common.
NR2E3 ag-1 – inhibitors of NR2E3-RetCOR corepressor binding, primary screen, NR2E3 agonist project, biochemical, TR-FRET, GST-NR2E3, biotin-RetCOR. Photoreceptor-specific nuclear receptor (Homo sapiens), Q9Y5X4. 1536-well. inhibition of corepressor binding, % at 4.78 µM. 320,000 tested, 0.12% active. AID 2300, 2010;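 active = percent inhibition above the cutoff of mean plus 3 SD of all tested compounds, set per screening campaign, cut at about 20% in these data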
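Test system: GST-NR2E3 and biotin-RetCOR proteins | Quantity: 1.35 nM GST-tagged NR2E3 final | Medium: Tris pH 7.5 | Also added: 7 nM biotin-RetCOR | Dosing: Compound at 4.8 µM, single dose | Timing: 5 h at 4 °C | Detection: Time-resolved FRET | Read-out basis: Percent inhibition | Benchmarks: Biotin wells as high control, 0.6% DMSO wells as low control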
NR2E3 ag-2 – NR2E3 agonists in two-hybrid cells, primary screen, cell-based, luminescence, CHO-S, Gal4-NCOR/VP16-NR2E3. Photoreceptor-specific nuclear receptor (Homo sapiens), Q9Y5X4. 360,000 tested, 0.35% active. inhibition of corepressor binding, % at 3.98 µM. AID 602229, 2012. luciferase;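 active = inhibition above the mean of all tested compounds plus 3 SD, cut at about 70% in these data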;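 also: higher means lower luciferase signal from less NR2E3 corepressor binding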
EP2 modulator – EP2 receptor modulators, cAMP readout, primary screen, cell-based, HTRF cAMP, PGE2 stimulation; EP2-expressing cells, cAMP HTRF FRET, PGE2 co-stimulation; induction, % at 25 µM; 260,000 tested, 0.83% active; AID 940, 2007;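 active = compounds whose cAMP rise, as percent of the full-agonist control response, exceeds 60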;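 also: rat C6 glioma line stably carrying human EP2 under a CMV promoter; the protocol text gives 20 µM as final concentration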
GASC-1 inh – inhibitors of GASC-1 histone demethylase, primary screen, biochemical, fluorescence, DELFIA europium; GST-JMJD2C(1-420) H3K9me3 demethylation; 330,000 tested, 0.069% active; inhibition, % at 2.35 µM; AID 2099, 2009;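 active = more than half of a compound's replicate wells show inhibition beyond 50%, single wells judged on their own value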;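 also: signal counts dimethyl H3K9 product captured on neutravidin plate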
Furin inhibitor – human furin inhibitors, primary screen, biochemical, fluorescence intensity; P09958; purified furin, fluorogenic substrate cleavage; inhibition, % at 20 µM or 30 µM; 220,000 tested, 0.061% active; AID 463115, 2010; in the data active = inhibition above about 25%
Target sequence (P09958 108-714 limits assumed): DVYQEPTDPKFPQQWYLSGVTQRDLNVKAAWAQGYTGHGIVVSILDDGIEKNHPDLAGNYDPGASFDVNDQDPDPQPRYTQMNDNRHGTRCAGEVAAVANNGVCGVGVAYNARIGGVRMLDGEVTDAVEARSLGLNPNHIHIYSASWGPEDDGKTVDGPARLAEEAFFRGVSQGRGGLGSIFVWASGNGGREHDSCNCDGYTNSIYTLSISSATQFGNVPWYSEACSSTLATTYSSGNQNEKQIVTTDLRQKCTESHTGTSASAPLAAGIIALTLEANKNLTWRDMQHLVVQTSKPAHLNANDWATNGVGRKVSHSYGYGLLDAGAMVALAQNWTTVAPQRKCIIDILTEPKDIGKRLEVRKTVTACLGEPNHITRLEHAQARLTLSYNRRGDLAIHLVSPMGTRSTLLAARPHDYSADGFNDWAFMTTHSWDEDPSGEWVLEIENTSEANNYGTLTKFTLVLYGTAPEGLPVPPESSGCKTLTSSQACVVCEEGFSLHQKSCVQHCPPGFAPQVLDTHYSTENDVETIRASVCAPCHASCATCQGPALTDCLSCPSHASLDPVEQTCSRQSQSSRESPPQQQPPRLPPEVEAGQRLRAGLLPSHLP
PGE2 EP2 inh – human EP2 receptor antagonists, primary screen, TR-FRET cAMP, C6 glioma cells; inhibition, % at 25 µM; C6 glioma cells expressing human EP2; cells stimulated with saturating PGE2; 260,000 tested, 0.52% active;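 active = percent inhibition above 40 after rounding to a whole number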;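 also: rat C6 glioma host cells with rolipram phosphodiesterase inhibitor present; the protocol text gives 20 µM as final concentration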
EP2 confirm – cAMP induction in EP2, EP4, beta2-AR and parental cells, confirmation, counter-screen for EP2 modulator project, cell-based, five parallel assays, C6 glioma, HEK293 | calls only at 20 µM (by protocol) | cAMP HTRF induction; plus low (about EC15) PGE2 agonist | shares compounds with EP2 modulator | 1,300 tested, 47% active | AID 1080, 2008;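 active = cAMP induction above 50% in the main assay while under 30% in all four parallel counter assays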;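 also: rat C6 glioma cells stably expressing human EP2 receptor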
Each line names hits and unclear results; the compound was inactive in the other large screens (follow-up assays come after a bar, where shown); ! = a repeat was not active.

Cc1cc(C)n(-c2nc(C)nc3c2cnn3-c2ccccc2)n1	EP2 modulator 66.9 (no result: PGE2 EP2 inh) | EP2 confirm active
COc1cc2nc(=S)n3[nH]c(COc4ccccc4C)nc3c2cc1OC	none
COc1ccc(C(=O)O)cc1NC(=S)NC(=O)c1ccc(-c2ccc(Cl)cc2)o1	EP2 modulator 95.0 (no result: NR2E3 ag-1) | EP2 confirm active
O=c1cc(N2CCCCC2)c(-c2ccccc2)nn1Cc1ccc(F)cc1	EP2 modulator 88.3 | EP2 confirm active
CCOCCCNC(=O)c1ccco1	none (no result: NR2E3 ag-1, NR2E3 ag-2, GASC-1 inh, Furin inhibitor)
COc1ccc(N2CCN(CC(=O)Nc3cccc(OC)c3)CC2)cc1	none (no result: NR2E3 ag-1, NR2E3 ag-2, GASC-1 inh, Furin inhibitor)
COc1ccccc1/C=N/NC(=Nc1ccc(C)cc1)c1nc2ccccc2s1	none (no result: NR2E3 ag-2, PGE2 EP2 inh)
COc1ccc(Cn2nnnc2C(c2cc3c(C)cc(C)cc3[nH]c2=O)N2CCCCC2)cc1 (stereo unspecified)	none (no result: NR2E3 ag-1, NR2E3 ag-2, GASC-1 inh, Furin inhibitor)
CC(C)n1c2ccccc2c2nc3ccccc3nc21	none | EP2 confirm active
O=C(CSc1ncccc1-c1nc2ccccc2[nH]1)c1ccc(F)cc1	none (no result: NR2E3 ag-1, NR2E3 ag-2, GASC-1 inh, Furin inhibitor)
COC(=O)c1sc2nc(N3CCCCC3)c3c(c2c1N)CCCC3	EP2 modulator 74.4 | EP2 confirm inactive
Cc1oc(-c2ccccc2Cl)nc1CSCC(=O)NC1CC1	none
Cc1noc(C)c1CSc1ncnc2sc3c(c12)CCC(C)C3 (stereo unspecified)	EP2 modulator 69.8 (no result: NR2E3 ag-2) | EP2 confirm inactive
CC(=O)CSc1ncnc2sc3c(c12)CCC(C)C3 (stereo unspecified)	EP2 modulator 60.6 | EP2 confirm inactive
O=C(C1=C(O)C(=O)N(CCN2CCOCC2)C1c1cccc(O)c1)c1cc2ccccc2o1 (stereo unspecified)	none (no result: NR2E3 ag-1, EP2 modulator, GASC-1 inh, Furin inhibitor, PGE2 EP2 inh)
O=C(O)C(Cc1ccccc1)N1C(=O)/C(=C/C=C/c2ccco2)SC1=S (stereo unspecified)	none (no result: NR2E3 ag-1)
NC(=O)c1sc2nc(N3CCCCC3)c3c(c2c1N)CCCC3	EP2 modulator 76.3 | EP2 confirm active
Cc1ccc2cc(CN(Cc3ccco3)C(=O)Nc3ccccc3Cl)c(=O)[nH]c2c1	none (no result: NR2E3 ag-1, NR2E3 ag-2, GASC-1 inh, Furin inhibitor)
O=C(NCc1ccco1)C(c1ccco1)N(Cc1cccs1)C(=O)Cn1nnc2ccccc21 (stereo unspecified)	none
Cc1ccccc1NC1=C(C(=O)c2ccccc2)N(C)S(=O)(=O)c2ccccc21	EP2 modulator 78.3 | EP2 confirm active
CCn1c2ccc(Cl)cc2c2nc3ccccc3nc21	none (no result: NR2E3 ag-2) | EP2 confirm active
Cc1occc1-c1nnc(SCC(=O)Nc2ccc3c(c2)OCO3)n1C	none (no result: NR2E3 ag-1, NR2E3 ag-2, GASC-1 inh, Furin inhibitor)
O=S(=O)(NCc1ccccc1)c1ccc(Cl)cc1	none
C/C(Cl)=C\Cn1c(N(C)Cc2ccccc2)nc2c1c(=O)n(C)c(=O)n2C	none (no result: NR2E3 ag-1, NR2E3 ag-2, GASC-1 inh, Furin inhibitor)
CCOc1ccccc1Cn1c(=O)oc2ccc(C)cc21	EP2 modulator 76.7 | EP2 confirm active
CCc1ccc2[nH]c(=O)c(CN(Cc3nnnn3C3CCCC3)C3CCCCC3)cc2c1	EP2 modulator 74.3! | EP2 confirm active
CCSCCCc1nnc(NC(=O)Nc2cccc(C(F)(F)F)c2)s1	none (no result: NR2E3 ag-1, NR2E3 ag-2, GASC-1 inh, Furin inhibitor)
Cc1nc2ccccn2c1C(=O)CSc1ccc(Cl)cc1Cl	EP2 modulator 69.6 | EP2 confirm inactive
COc1ccc(N=C2Sc3nc4ccc(C)cc4cc3CN2CCCO)c(OC)c1	none (no result: NR2E3 ag-1, NR2E3 ag-2, GASC-1 inh, Furin inhibitor)
Cc1ccc(C(=O)C2=C(O)C(=O)N(Cc3ccco3)C2c2ccc(N(C)C)cc2)o1 (stereo unspecified)	none (no result: EP2 modulator, Furin inhibitor, PGE2 EP2 inh)
CN1C(C(=O)Nc2ccc(C(=O)O)cc2)=C(O)c2ccccc2S1(=O)=O	none (no result: EP2 modulator, Furin inhibitor, PGE2 EP2 inh)
COc1ccc(C(=O)NCC(=O)n2nc(C)cc2C)cc1OC	EP2 modulator 66.3 | EP2 confirm inactive
O=C(NC1CCCCC1)C(c1ccncc1)N(C(=O)Cc1cccs1)c1ccc(F)cc1 (stereo unspecified)	none (no result: NR2E3 ag-1, NR2E3 ag-2, GASC-1 inh, Furin inhibitor)
O=C(O)c1ccc(-c2ccccc2C(F)(F)F)o1	EP2 modulator 82.9 | EP2 confirm active
CC1NC(=O)NC1CCCCC(=O)O (stereo unspecified)	none
Cc1nn(C)c(C)c1CN(C)S(=O)(=O)c1ccc(F)cc1	none
COc1ccc(-c2nc(CSCC(=O)NCCCN3CCCC3=O)c(C)o2)cc1	none (no result: EP2 modulator, Furin inhibitor, PGE2 EP2 inh)
Cc1ccc(C(c2nnnn2C2CCCCC2)N2CCN(C3CCCC3)CC2)cc1 (stereo unspecified)	none (no result: NR2E3 ag-1, NR2E3 ag-2, GASC-1 inh, Furin inhibitor)
CCc1cc2cc3c(cc2n2c(=O)n(CC(=O)NC(C)C)nc12)OCO3	none (no result: NR2E3 ag-1, NR2E3 ag-2, GASC-1 inh, Furin inhibitor, PGE2 EP2 inh)
CCCC(=O)O[C@H]1C[C@@H](C)N(C(=O)c2ccccc2)c2ccc(C)cc21	EP2 modulator 76.2 | EP2 confirm inactive
O=c1cc(N2CCCCC2)c(-c2ccccc2)nn1Cc1c(Cl)cccc1Cl	EP2 modulator 80.5 | EP2 confirm active
Cc1noc(C)c1CSc1ncnc2sc3c(c12)CCC3	EP2 modulator 67.8 (no result: NR2E3 ag-1, NR2E3 ag-2) | EP2 confirm inactive
COc1ccc(CN2CCC(O)(c3ccccc3F)CC2)cc1Cn1cccn1	none (no result: NR2E3 ag-1, NR2E3 ag-2, GASC-1 inh, Furin inhibitor)
CCOc1ccc2nc(SCC(=O)Nc3nc(C)cs3)c(C#N)cc2c1	none (no result: NR2E3 ag-1, NR2E3 ag-2, GASC-1 inh, Furin inhibitor)
Cn1c(SCC(=O)N2CCc3ccccc32)nnc1-c1cccs1	none (no result: NR2E3 ag-1, NR2E3 ag-2, GASC-1 inh, Furin inhibitor)
CN(/N=C/c1cccnc1)C1=NS(=O)(=O)c2ccccc21	none
CCN(CC)c1nc(C#N)nc(N(CC)CC)n1	EP2 modulator 65.1 (no result: NR2E3 ag-1, PGE2 EP2 inh) | EP2 confirm inactive
Cn1nc(C(F)(F)F)c(/C=N/OC(=O)c2ccccc2)c1Sc1ccc(Cl)cc1	EP2 modulator 69.6 | EP2 confirm inactive
COC(=O)CSc1nc(-c2ccccc2)nc2ccccc12	EP2 modulator 67.8 | EP2 confirm active
CCOC(=O)C1CCN(C(c2cc3cc(CC)ccc3[nH]c2=O)c2nnnn2CC2CCCO2)CC1 (stereo unspecified)	none (no result: NR2E3 ag-1, NR2E3 ag-2, GASC-1 inh, Furin inhibitor)
CCNc1nc(SC(C)C(=O)Nc2ccccc2)nc(N2CCOCC2)n1 (stereo unspecified)	none
Cc1ccc(C(=O)O)cc1NC(=S)NC(=O)c1ccc(-c2ccccc2)cc1	EP2 modulator 74.1 | EP2 confirm active
CCOC(=O)N1CCC(NC(=O)CSCc2nc(-c3ccc(OC)cc3)oc2C)CC1	none (no result: EP2 modulator, Furin inhibitor, PGE2 EP2 inh)
CCc1ccc(C(C)NC(=S)NC2CCCCC2)cc1 (stereo unspecified)	none (no result: NR2E3 ag-1, EP2 modulator, Furin inhibitor, PGE2 EP2 inh)
CCc1nn(CC(=O)NCCCn2ccnc2)c(=O)c2cc3sc(C)cc3n12	none (no result: NR2E3 ag-1, NR2E3 ag-2, GASC-1 inh, Furin inhibitor, PGE2 EP2 inh)
